# According to ChEMBL document CHEMBL1240439, “Synthesis and docking studies of novel benzopyran-2-ones with anticancer activity” (2010):
# Assays:
# Assay type in all cases: functional
# IGROV-1 = assay: Cytotoxicity against human IGROV1 cells assessed as cell growth at 10 uM after 48 hrs by sulforhodamine B assay; conditions: IGROV-1, 48 h, read-out: Activity
# MDA-MB-435 = assay: Cytotoxicity against human MDA-MB-435 cells assessed as cell growth at 10 uM after 48 hrs by sulforhodamine B assay; conditions: MDA-MB-435, 48 h, read-out: Activity
# SNB-75 = assay: Cytotoxicity against human SNB75 cells assessed as cell growth at 10 uM after 48 hrs by sulforhodamine B assay; conditions: SNB-75, 48 h, read-out: Activity
# HOP-92 = assay: Cytotoxicity against human HOP92 cells assessed as cell growth at 10 uM after 48 hrs by sulforhodamine B assay; conditions: HOP-92, 48 h, read-out: Activity
# OVCAR-4 = assay: Cytotoxicity against human OVCAR4 cells assessed as cell growth at 10 uM after 48 hrs by sulforhodamine B assay; conditions: OVCAR-4, 48 h, read-out: Activity
# HCC 2998 = assay: Cytotoxicity against human HCC2998 cells assessed as cell growth at 10 uM after 48 hrs by sulforhodamine B assay; conditions: HCC 2998, 48 h, read-out: Activity
# [1] = Cytotoxicity against human melanoma cells after 48 hrs by sulforhodamine B assay; conditions: Melanoma cell
# In short: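 Cells plated at 5000–40,000/well according to doubling time, then held 24 h at 37 °C, 5% CO2, with time-zero plates TCA-fixed. DMSO stocks (400× top concentration) were diluted in medium containing 50 μg/ml gentamycin, giving five 10-fold or ½-log concentrations. After 48 h, adherent cells were fixed in 10% TCA and suspension cells in 16% TCA (final), stained with 0.4% SRB, read at 515 nm. GI50, TGI and LC50 were calculated per cell line.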
# Malme-3M = assay: Cytotoxicity against human MALME-3M cells assessed as cell growth at 10 uM after 48 hrs by sulforhodamine B assay; conditions: read-out: Activity
structure (smiles),measurement,setting,value
Cc1cc(=O)n(C(=O)COc2ccc3c(-c4ccccc4)cc(=O)oc3c2C)[nH]1,growth at 10 µM,IGROV-1,-17.5%
same,growth at 10 µM,MDA-MB-435,-39.6%
same,growth at 10 µM,SNB-75,-35.2%
same,growth at 10 µM,HOP-92,-64.4%
same,growth at 10 µM,OVCAR-4,-42.9%
same,growth at 10 µM,HCC 2998,17.4%
same,GI50,[1],4.65 µM
same,TGI,[1],43.2 µM
same,CC50,[1]; read-out: LC50 (the source's name),72.4 µM
same,growth at 10 µM,Malme-3M,-8.61%
